Source: ChEMBL document CHEMBL1134494, “2-Amino-6-arylsulfonylbenzonitriles as non-nucleoside reverse transcriptase inhibitors of HIV-1” (J Med Chem, 2001)

Key:
[1] = test system: MT4; assay: Cell culture cytotoxicity against MT-4 cells.; type: functional, cell-based; details: Homo sapiens
Method in brief: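 MT4 cells were exposed to compound in parallel with the 5-day HIV-1 strain 3B cytopathic-effect assay. Compound-induced cytotoxicity is reported as the cell culture cytotoxicity IC50 (CCIC50).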

[2] = test system: MT4; assay: Antiviral activity against HIV-1 infected MT-4 cells at a dose of 5 uM; type: functional; details: Homo sapiens
[3] = molecular target: Human immunodeficiency virus type 1 reverse transcriptase (Human immunodeficiency virus 1, UniProt Q72547); assay: Inhibitory activity against HIV-1 reverse transcriptase
Method in brief: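 Recombinant HIV RT at 1 nM was combined with 40 nM Eu-chelate-labeled biotinylated DNA primer/RNA template and 100 nM Cy5-dUTP. Reactions were started with enzyme.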

[4] = test system: HeLa; assay: Antiviral activity against K103N/V108I mutant virus in the HeLa MAGI assay.; type: functional, cell-based, Homo sapiens
Method in brief: (§1)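 Isogenic recombinant HIV-1 strains carrying the listed RT mutations were tested against the test compounds in HeLa MAGI indicator cells. Beta-galactosidase was quantified by activation of a chemiluminescent substrate 3 days after infection. IC50 was the concentration inhibiting 50% of the HIV-1-induced beta-galactosidase signal relative to untreated controls. It was determined for each recombinant virus.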

[5] = test system: HeLa; assay: Antiviral activity against K103N/Y181C mutant virus in the HeLa MAGI assay.; type: functional, cell-based, Homo sapiens; method in brief: as §1
[6] = test system: HeLa; assay: Antiviral activity against P236L mutant virus in the HeLa MAGI assay.; type: functional, cell-based, Homo sapiens; method in brief: as §1
[7] = test system: HeLa; assay: Antiviral activity against V106A/Y181C mutant virus in the HeLa MAGI assay.; type: functional, cell-based, Homo sapiens; method in brief: as §1
[8] = test system: HeLa; assay: Antiviral activity against V108I mutant virus in the HeLa MAGI assay.; type: functional, cell-based, Homo sapiens; method in brief: as §1
[9] = test system: HeLa; assay: Antiviral activity against V108I/Y181C mutant virus in the HeLa MAGI assay.; type: functional, cell-based, Homo sapiens; method in brief: as §1
[10] = test system: HeLa; assay: Antiviral activity against Y181C mutant virus in the HeLa MAGI assay.; type: functional, cell-based, Homo sapiens; method in brief: as §1
[11] = test system: HeLa; assay: Antiviral activity against Y188C mutant virus in the HeLa MAGI assay.; type: functional, cell-based, Homo sapiens; method in brief: as §1
[12] = test system: HeLa; assay: Antiviral activity against wild-type HIV-1 in the HeLa MAGI assay.; type: functional, cell-based; details: Homo sapiens
Method in brief: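 HeLa MAGI cells were infected with isogenic recombinant HIV-1. After 3 days, β-galactosidase was quantified by chemiluminescent substrate activation. IC50 is the concentration inhibiting 50% of the HIV-1-induced β-galactosidase signal relative to untreated controls.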

[13] = test system: HeLa; assay: Antiviral activity against E138K mutant virus in the HeLa MAGI assay.; type: functional, cell-based, Homo sapiens; method in brief: as §1
[14] = test system: HeLa; assay: Antiviral activity against G190A mutant virus in the HeLa MAGI assay.; type: functional, cell-based, Homo sapiens; method in brief: as §1
[15] = test system: HeLa; assay: Antiviral activity against K103N mutant virus in the HeLa MAGI assay.; type: functional, cell-based, Homo sapiens; method in brief: as §1
[16] = test system: HeLa; assay: Antiviral activity against K103N/L100I mutant virus in the HeLa MAGI assay.; type: functional, cell-based, Homo sapiens; method in brief: as §1
[17] = test system: HeLa; assay: Antiviral activity against K103N/P225H mutant virus in the HeLa MAGI assay.; type: functional, cell-based, Homo sapiens; method in brief: as §1
[18] = test system: Human immunodeficiency virus 1; assay: Antiviral activity against HIV-1 infected human MT-4 cells.; type: functional, organism-based; details: Human immunodeficiency virus 1, MT4
Method in brief: (§2)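 HTLV-1-transformed MT4 cells were infected with HIV-1 strain 3B at 100× the amount giving a 50% drop in cell growth. They were cultured 5 days with a range of compound concentrations. IC50 is the concentration restoring 50% of infected-cell growth (cytopathic effect) relative to uninfected MT4 controls.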

[19] = test system: HeLa; assay: Antiviral activity against V106A mutant virus in the HeLa MAGI assay.; type: functional, cell-based, Homo sapiens; method in brief: as §1
[20] = test system: MT4; assay: Antiviral activity against HIV-1 infected MT-4 cells; No significant activity uM; type: functional, cell-based; details: Homo sapiens; method in brief: as §2
[21] = test system: MT4; assay: Antiviral activity against HIV-1 infected MT-4 cells; no significant activity uM; type: functional, cell-based; details: Homo sapiens; method in brief: as §2
[22] = molecular target: Human immunodeficiency virus type 1 reverse transcriptase (Human immunodeficiency virus 1) (UniProt Q72547); assay: Inhibitory activity against HIV-1 reverse transcriptase; no significant activity uM
Method in brief: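 Recombinant HIV RT at 1 nM was added to start 50 µL reactions. Cy5-dUMP incorporation was followed for 30 min by time-resolved energy transfer (excitation 340 nm, emission 665 nm).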

| Compound | IC50 [1] | IC50 [3] | IC50 [4] | IC50 [5] | IC50 [6] | IC50 [7] | IC50 [8] | IC50 [9] | IC50 [10] | IC50 [11] | IC50 [12] | IC50 [13] | IC50 [14] | IC50 [15] | IC50 [16] | IC50 [17] | IC50 [18] | IC50 [19] | further results |
| --- | --- | --- | --- | --- | --- | --- | --- | --- | --- | --- | --- | --- | --- | --- | --- | --- | --- | --- | --- |
| N#Cc1c(N)cccc1Sc1cc(Cl)cc(Cl)c1 | 3000 nM | 120 nM |  |  |  |  |  |  |  |  |  |  |  |  |  |  |  |  | inhibition at 5 µM [2]: 62% |
| Cc1cc(C)cc(S(=O)(=O)c2cccc(N)c2C#N)c1 | > 200000 nM |  | 4800 nM | > 50000 nM | 5 nM | 490 nM | 17 nM | 13000 nM | 14000 nM | 210 nM | 11 nM | 17 nM | 30 nM | 1100 nM | 3000 nM | 3300 nM | 10 nM | 2.4 nM |  |
| O=[N+]([O-])c1ccccc1[S+]([O-])c1ccccc1[N+](=O)[O-] |  |  |  |  |  |  |  |  |  |  |  |  |  |  |  |  |  |  | NS [20]: No significant activity |
| COc1ccc(Sc2cccc(N)c2C#N)cc1 |  | > 17000 nM |  |  |  |  |  |  |  |  |  |  |  |  |  |  |  |  | NS [21]: no significant activity |
| Cc1ccccc1Sc1cccc(N)c1C#N | > 40000 nM |  |  |  |  |  |  |  |  |  |  |  |  |  |  |  | 16000 nM |  | NS [22]: no significant activity |
| O=C1Nc2ccc(Cl)cc2[C@@](C#CC2CC2)(C(F)(F)F)O1 [EFAVIRENZ] |  |  | 74 nM | 42 nM | 0.5 nM | 3.3 nM | 1.4 nM | 3.3 nM | 1.8 nM | 1.2 nM | 0.9 nM | 0.8 nM | 6.4 nM | 24 nM | 1600 nM | 130 nM |  | 1.5 nM |  |
| Cc1cc(Br)cc(S(=O)(=O)c2cccc(N)c2C#N)c1 | 133000 nM | 3 nM | 15000 nM | > 50000 nM | 11 nM | 77 nM | 11 nM | 18000 nM | 10000 nM | 1700 nM | 9 nM | 15 nM | 31 nM | 970 nM | 16000 nM | 13000 nM | 20 nM | 1.5 nM |  |
| N#Cc1c(N)cccc1S(=O)(=O)c1cccc2ccccc12 | > 200000 nM | 1000 nM | 3500 nM | > 50000 nM | 2 nM | 230 nM | 30 nM | 66000 nM | 29000 nM | 180 nM | 14 nM | 68 nM | 200 nM | 2300 nM | 1700 nM | 2800 nM | 3320 nM | 5.4 nM |  |
| N#Cc1c(N)cccc1S(=O)(=O)c1cc(Cl)cc(Cl)c1 | > 200000 nM | 30 nM | 4000 nM | > 50000 nM | 2.5 nM | 1800 nM | 47 nM | 58000 nM | 50000 nM | 140 nM | 37 nM | 85 nM | 84 nM | 8300 nM | 5500 nM | 3800 nM | 70 nM | 6.2 nM |  |
| Cc1cc(Cl)cc(S(=O)(=O)c2cccc(N)c2C#N)c1 | > 200000 nM | 5 nM | 33000 nM | > 50000 nM | 10 nM | 210 nM | 17 nM | 13000 nM | 14000 nM | 400 nM | 15 nM | 15 nM | 40 nM | 3600 nM | 20000 nM | 19000 nM | 30 nM | 2.8 nM |  |
| COc1cc(C)cc(S(=O)(=O)c2cccc(N)c2C#N)c1 | 94000 nM | 10 nM | 16000 nM | > 50000 nM | 8 nM | 420 nM | 29 nM | 14000 nM | 13000 nM | 300 nM | 14 nM | 29 nM | 87 nM | 1800 nM | 19000 nM | 7800 nM | 50 nM | 2.9 nM |  |
| Cc1ccnc2c1NC(=O)c1cccnc1N2C1CC1 [NEVIRAPINE] |  |  | 21000 nM | > 50000 nM | 56 nM | > 10000 nM | 340 nM | > 10000 nM | > 10000 nM | 2200 nM | 89 nM | 72 nM | > 10000 nM | 7100 nM | 10000 nM | 10000 nM |  | ~10000 nM |  |
| COc1cc(C(F)(F)F)cc(S(=O)(=O)c2cccc(N)c2C#N)c1 | 164000 nM | 40 nM | 10000 nM | > 50000 nM | 7 nM | 2100 nM | 120 nM | 36000 nM | 36000 nM | 400 nM | 63 nM | 80 nM | 660 nM | 10500 nM | 5000 nM | 5500 nM | 90 nM | 13 nM |  |
